Reference: ChEMBL document CHEMBL1141070, “Synthesis and biological activity of flurbiprofen analogues as selective inhibitors of beta-amyloid(1)(-)(42) secretion” (J Med Chem, 2005)
Values belong to the compound of their own block, whether it stands above or below them.

Key:
[1] = target: T1, Prostaglandin G/H synthase 1 (Rattus norvegicus) (UniProt Q63921); assay: Percent inhibition against cyclooxygenase-1 at 100 uM in rat blood
T1 sequence (whole entry): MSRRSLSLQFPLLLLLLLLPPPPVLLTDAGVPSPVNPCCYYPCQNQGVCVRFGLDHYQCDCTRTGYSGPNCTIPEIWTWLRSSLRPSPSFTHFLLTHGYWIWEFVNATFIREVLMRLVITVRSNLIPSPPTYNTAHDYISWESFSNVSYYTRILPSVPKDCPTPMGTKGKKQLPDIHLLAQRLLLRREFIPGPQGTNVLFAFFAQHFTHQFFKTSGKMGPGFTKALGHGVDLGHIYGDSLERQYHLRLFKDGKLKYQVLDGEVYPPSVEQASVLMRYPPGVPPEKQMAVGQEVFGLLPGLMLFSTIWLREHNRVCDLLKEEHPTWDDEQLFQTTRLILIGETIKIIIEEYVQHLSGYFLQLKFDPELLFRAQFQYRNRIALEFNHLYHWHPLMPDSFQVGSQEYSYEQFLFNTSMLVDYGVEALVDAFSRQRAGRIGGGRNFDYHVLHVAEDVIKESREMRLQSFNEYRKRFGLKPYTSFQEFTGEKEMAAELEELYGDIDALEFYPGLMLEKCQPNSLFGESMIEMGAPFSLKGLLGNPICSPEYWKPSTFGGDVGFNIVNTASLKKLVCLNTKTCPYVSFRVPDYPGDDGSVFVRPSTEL
Summary of the method: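 Fresh rat whole blood preincubated 1 h at 37 °C with compound (100 μM) or DMSO (0.3% final). Stimulated 30 min with A23187 calcium ionophore; plasma thromboxane B2 measured by radioimmunoassay.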

CYP2C19 = CYP2C19 (Homo sapiens, UniProt P33261); assay: Interaction with human cytochrome P450 isoform 2C19 expressed in baculovirus-insect cells at 100 uM; type: ADME
CYP2C19, sequence (P33261 whole entry, canonical isoform): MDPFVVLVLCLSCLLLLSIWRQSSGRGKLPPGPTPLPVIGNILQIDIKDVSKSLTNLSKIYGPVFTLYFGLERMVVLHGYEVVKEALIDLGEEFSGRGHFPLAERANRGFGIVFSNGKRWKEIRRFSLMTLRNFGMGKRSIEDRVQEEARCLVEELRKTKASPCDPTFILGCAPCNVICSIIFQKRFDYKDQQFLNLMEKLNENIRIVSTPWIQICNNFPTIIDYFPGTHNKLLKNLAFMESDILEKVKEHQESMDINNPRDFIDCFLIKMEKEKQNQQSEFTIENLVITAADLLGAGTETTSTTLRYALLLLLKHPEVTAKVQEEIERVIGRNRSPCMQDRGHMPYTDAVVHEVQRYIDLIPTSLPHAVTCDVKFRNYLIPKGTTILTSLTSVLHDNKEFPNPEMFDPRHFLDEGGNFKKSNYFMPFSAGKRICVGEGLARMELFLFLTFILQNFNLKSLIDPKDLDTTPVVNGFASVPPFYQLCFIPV
Summary of the method: (§1)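 Microsomes from baculovirus-insect cells expressing human CYP1A2, 2C9, 2C19, 2D6 or 3A4. Compound serially diluted with an NADPH-regenerating mix (16.3 μM NADP+, 0.83 mM glucose-6-phosphate, 0.83 mM MgCl2, 0.4 U/mL G6PDH). Pre-warmed 10 min at 37 °C, then isoform-specific substrate added in 0.35 M potassium phosphate pH 7.4. Fluorometric read-out; IC50 by nonlinear regression.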

[2] = Intestinal drug absorption was estimated in vitro using human colon adenocarcinoma (Caco-2) cell monolayers; Range is 10-50 nm/s; type: ADME
Summary of the method: (§2)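 Caco-2 monolayers on polycarbonate Transwell inserts, 2 h at 37 °C. Apical and basolateral solutions analysed by LC-MS/MS (SRM). Papp = Cb·Vb/(C0·A·t).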

CYP2D6 = CYP2D6 (Homo sapiens, UniProt P10635); assay: (§3) Interaction with human cytochrome P450 isoform 2D6 expressed in baculovirus-insect cells at 100 uM; type: ADME; summary of the method: as §1
CYP2D6, sequence (P10635 whole entry, canonical isoform): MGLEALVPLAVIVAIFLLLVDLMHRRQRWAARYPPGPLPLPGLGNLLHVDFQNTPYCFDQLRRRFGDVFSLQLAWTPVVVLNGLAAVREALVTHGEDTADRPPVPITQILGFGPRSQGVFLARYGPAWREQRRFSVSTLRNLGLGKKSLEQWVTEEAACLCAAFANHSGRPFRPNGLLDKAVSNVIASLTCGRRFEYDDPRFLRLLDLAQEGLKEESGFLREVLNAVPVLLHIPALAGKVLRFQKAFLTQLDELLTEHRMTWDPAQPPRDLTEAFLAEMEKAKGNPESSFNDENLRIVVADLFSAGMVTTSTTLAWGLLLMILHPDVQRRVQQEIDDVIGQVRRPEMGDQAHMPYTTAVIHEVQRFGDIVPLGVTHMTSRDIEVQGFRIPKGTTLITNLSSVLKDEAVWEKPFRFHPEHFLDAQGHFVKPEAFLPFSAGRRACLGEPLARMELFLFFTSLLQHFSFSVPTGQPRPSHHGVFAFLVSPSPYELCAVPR

Cytochrome P450 2D6 [3] = target: T2, Cytochrome P450 2D6 (Homo sapiens, UniProt P10635); assay: as §3; type: ADME; summary of the method: as §1
T2 sequence (P10635 whole entry): as the sequence (P10635 whole entry, canonical isoform) above

[4] = In vivo steady state metabolic clearance of the compound; settings: rat
[5] = target: T3, Amyloid-beta precursor protein (Homo sapiens, UniProt P05067); settings: at 100 µM
Target sequence in this assay (P05067 whole entry): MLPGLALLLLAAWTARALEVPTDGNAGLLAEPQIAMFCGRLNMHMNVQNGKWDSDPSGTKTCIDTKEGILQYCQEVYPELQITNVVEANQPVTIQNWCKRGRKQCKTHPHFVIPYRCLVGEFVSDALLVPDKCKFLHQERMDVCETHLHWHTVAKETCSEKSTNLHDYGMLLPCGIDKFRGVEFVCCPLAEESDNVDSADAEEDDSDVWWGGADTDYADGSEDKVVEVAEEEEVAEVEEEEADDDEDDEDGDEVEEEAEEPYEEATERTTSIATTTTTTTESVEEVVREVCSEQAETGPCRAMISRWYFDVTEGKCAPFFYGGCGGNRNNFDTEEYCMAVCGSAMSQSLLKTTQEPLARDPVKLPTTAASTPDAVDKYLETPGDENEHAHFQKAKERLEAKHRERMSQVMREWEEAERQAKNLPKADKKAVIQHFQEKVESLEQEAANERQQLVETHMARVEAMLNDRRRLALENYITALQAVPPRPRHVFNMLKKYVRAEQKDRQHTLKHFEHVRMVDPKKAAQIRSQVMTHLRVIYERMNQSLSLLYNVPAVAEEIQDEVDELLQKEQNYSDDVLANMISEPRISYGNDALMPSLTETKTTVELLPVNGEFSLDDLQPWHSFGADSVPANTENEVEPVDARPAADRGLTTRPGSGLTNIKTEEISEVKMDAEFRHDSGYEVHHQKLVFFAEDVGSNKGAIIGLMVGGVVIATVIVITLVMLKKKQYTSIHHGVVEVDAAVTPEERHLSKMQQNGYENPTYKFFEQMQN

[6] = target: T3, Amyloid-beta precursor protein; assay: Inhibitory concentration against beta-amyloid-42 (Abeta42) secretion was evaluated in human neuroglioma cells (H4-APP695NL); type: functional, cell-based
Summary of the method: (§4)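 H4-APP695NL human neuroglioma cells (APP695 Swedish K595N/M596L) seeded at 2 × 10^5/well and grown 24 h to confluence. Increasing compound concentrations added overnight; DMSO 1% as vehicle. Supernatant Aβ42 or Aβ40 measured by electrochemiluminescence immunoassay: biotinylated 4G8 plus C-terminus-specific rabbit antibodies, captured on streptavidin beads.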
Target sequence in this assay (P05067 18-770 limits assumed): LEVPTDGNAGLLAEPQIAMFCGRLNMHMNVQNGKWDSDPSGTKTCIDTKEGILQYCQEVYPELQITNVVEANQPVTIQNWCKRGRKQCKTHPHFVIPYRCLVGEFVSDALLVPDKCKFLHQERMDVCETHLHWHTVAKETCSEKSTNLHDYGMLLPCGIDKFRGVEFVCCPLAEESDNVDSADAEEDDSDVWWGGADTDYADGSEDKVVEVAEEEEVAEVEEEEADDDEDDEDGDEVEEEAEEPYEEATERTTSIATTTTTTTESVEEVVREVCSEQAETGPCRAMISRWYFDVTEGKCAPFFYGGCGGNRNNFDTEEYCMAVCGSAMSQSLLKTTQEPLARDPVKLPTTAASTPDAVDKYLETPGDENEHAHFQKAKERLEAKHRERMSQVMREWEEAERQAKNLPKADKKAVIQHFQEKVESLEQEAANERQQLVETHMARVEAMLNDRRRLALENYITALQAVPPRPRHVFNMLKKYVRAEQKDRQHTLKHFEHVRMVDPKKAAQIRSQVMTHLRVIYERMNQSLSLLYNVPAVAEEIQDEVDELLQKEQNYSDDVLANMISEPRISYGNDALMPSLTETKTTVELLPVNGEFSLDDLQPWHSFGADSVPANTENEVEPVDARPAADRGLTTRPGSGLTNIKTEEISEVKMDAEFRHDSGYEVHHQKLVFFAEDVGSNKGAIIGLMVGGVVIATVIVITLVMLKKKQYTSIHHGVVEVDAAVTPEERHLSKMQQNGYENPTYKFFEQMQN

[7] = Concentration ratio in cerebrospinal fluid and plasma; settings: rat
[8] = target: T3, Amyloid-beta precursor protein; assay: Concentration required to inhibit A beta 40 peptide; summary of the method: as §4
Target sequence in this assay (P05067 whole entry): as the sequence (P05067 whole entry) above

CYP1A2 = target: T4, CYP1A2 (Homo sapiens, UniProt P05177); assay: Interaction with human cytochrome P450 isoform 1A2 expressed in baculovirus-insect cells at 100 uM; type: ADME; summary of the method: as §1
T4 sequence (P05177 whole entry): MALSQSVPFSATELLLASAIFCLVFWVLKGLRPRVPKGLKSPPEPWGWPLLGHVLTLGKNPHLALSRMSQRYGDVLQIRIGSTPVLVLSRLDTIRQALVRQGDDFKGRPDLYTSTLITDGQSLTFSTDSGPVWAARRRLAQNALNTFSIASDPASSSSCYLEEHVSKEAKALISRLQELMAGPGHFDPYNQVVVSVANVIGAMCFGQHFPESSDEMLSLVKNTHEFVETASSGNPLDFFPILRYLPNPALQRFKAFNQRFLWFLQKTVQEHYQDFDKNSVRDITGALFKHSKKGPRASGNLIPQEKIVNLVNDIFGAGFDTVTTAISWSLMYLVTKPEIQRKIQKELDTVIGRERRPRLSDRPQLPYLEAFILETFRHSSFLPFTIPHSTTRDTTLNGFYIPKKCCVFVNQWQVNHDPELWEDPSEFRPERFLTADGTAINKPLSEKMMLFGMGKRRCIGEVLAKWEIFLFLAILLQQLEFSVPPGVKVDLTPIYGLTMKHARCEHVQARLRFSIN

Cytochrome P450 3A4 [9] = target: T5, Cytochrome P450 3A4 (Homo sapiens, UniProt P08684); assay: (§5) Interaction with human cytochrome P450 isoform 3A4 expressed in baculovirus-insect cells; type: ADME
T5 sequence (P08684 whole entry, canonical isoform): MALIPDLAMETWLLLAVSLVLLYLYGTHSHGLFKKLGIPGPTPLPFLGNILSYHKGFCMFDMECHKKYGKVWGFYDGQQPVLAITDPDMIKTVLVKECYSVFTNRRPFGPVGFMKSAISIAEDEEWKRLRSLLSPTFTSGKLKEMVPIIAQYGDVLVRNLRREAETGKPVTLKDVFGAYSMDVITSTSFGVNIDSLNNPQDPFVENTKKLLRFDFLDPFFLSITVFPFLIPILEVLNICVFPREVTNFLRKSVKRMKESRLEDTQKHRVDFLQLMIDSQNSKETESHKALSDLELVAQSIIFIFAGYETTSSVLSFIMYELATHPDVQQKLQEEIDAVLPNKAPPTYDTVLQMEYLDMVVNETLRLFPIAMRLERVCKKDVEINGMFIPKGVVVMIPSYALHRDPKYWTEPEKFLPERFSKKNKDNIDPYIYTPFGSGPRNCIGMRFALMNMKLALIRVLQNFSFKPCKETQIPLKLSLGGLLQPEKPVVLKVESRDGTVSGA
Summary of the method: (§6)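 Supersome microsomes from baculovirus-insect cells expressing human CYP1A2, 2C9, 2C19, 2D6 or 3A4 were used with isoform-specific fluorogenic substrates. Compounds were serially diluted with an NADP⁺/glucose-6-phosphate regenerating system in 0.35 M potassium phosphate, pH 7.4. Plates were prewarmed 10 min at 37 °C, reactions stopped with acetonitrile/Tris, and fluorescence read. IC50 was obtained by nonlinear regression.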

Cytochrome P450 1A2 [10] = target: T6, Cytochrome P450 1A2 (Homo sapiens, UniProt P05177); assay: (§7) Interaction with human cytochrome P450 isoform 1A2 expressed in baculovirus-insect cells; type: ADME; summary of the method: as §6
T6 sequence (P05177 whole entry): T4 sequence (P05177 whole entry)

Cytochrome P450 2D6 [11] = target: T2, Cytochrome P450 2D6; assay: Interaction with human cytochrome P450 isoform 2D6 expressed in baculovirus-insect cells; type: ADME; summary of the method: as §6
Cytochrome P450 2C9 = Cytochrome P450 2C9 (Homo sapiens, UniProt P11712); assay: Interaction with human cytochrome P450 isoform 2C9 expressed in baculovirus-insect cells; type: ADME; summary of the method: as §1
Cytochrome P450 2C9, sequence (P11712 whole entry, canonical isoform): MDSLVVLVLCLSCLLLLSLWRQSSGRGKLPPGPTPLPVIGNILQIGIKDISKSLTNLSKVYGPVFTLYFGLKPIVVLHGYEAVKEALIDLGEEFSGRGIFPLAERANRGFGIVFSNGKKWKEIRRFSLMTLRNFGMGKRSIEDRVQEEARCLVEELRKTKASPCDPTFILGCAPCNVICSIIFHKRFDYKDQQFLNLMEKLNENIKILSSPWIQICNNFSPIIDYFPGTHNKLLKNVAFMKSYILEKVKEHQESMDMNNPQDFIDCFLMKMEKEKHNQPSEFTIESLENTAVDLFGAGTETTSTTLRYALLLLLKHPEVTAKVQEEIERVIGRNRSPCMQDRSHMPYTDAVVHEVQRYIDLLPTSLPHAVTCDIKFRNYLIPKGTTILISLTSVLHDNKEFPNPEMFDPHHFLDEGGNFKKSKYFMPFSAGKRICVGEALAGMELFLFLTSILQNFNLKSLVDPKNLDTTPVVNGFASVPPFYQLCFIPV

Cytochrome P450 2C19 [12] = target: T7, Cytochrome P450 2C19 (Homo sapiens, UniProt P33261); assay: Interaction with human cytochrome P450 isoform 2C19 expressed in baculovirus-insect cells; type: ADME; summary of the method: as §1
T7 sequence (P33261 whole entry, canonical isoform): as the sequence (P33261 whole entry, canonical isoform) above

Caco-2 = assay: Permeability in the Caco-2 cell; high absorption; type: ADME, cell-based; settings: human; summary of the method: as §2
Cytochrome P450 2C19 [13] = target: T7, Cytochrome P450 2C19; assay: Compound dissolved in DMSO was tested for interaction with baculovirus-insect cells expressing human cytochrome P450 at 100 uM; type: ADME; summary of the method: as §1
Cytochrome P450 1A2 [14] = target: T6, Cytochrome P450 1A2; assay: as §7; type: ADME; summary of the method: as §1; remark: listed apart in the source
[15] = Concentration ratio in cerebrospinal fluid and plasma; LLOQ = lower limit of quantitation; settings: rat
[16] = target: T3, Amyloid-beta precursor protein; assay: Concentration required to inhibit A beta 40 peptide 100 uM
Target sequence in this assay (P05067 whole entry): as the sequence (P05067 whole entry) above

Cytochrome P450 3A4 [17] = target: T5, Cytochrome P450 3A4; assay: as §5; type: ADME; summary of the method: as §1; remark: listed apart in the source
[18] = Intestinal drug absorption was estimated in vitro using human colon adenocarcinoma (Caco-2) cell monolayers; type: ADME; summary of the method: as §2
Cytochrome P450 3A4 [19] = target: T5, Cytochrome P450 3A4; assay: Inhibition of cytochrome P450 3A4 at 100 uM; activation observed; type: ADME; summary of the method: as §6

Compound: CC(C(=O)O)c1ccc(-c2ccc(C(F)(F)F)cc2)c(F)c1 (stereo unspecified)
Absoption (Caco-2): High
inhibition [1]: 40%
inhibition [5]: 60%
IC50 [6]: 129 µM
Inhibition (Cytochrome P450 2C19 [13]): No interactions

Compound: O=C(O)C1(c2ccc(-c3ccc(C4CCCCC4)cc3)c(F)c2)CC1
inhibition [1]: 12%
IC50 (Cytochrome P450 3A4 [19]): 59 µM
inhibition [5]: 60%

Further compounds by falling IC50 [6], results first:

inhibition [1]: 20%
Inhibition (Cytochrome P450 1A2 [14]): > 50%
Ratio [15]: Below LLOQ
Clearance [4]: 148 mL/h
inhibition [5]: 76%
inhibition [16]: 25%
Inhibition (Cytochrome P450 3A4 [17]): > 50%
IC50 [6]: 41 µM
Papp [18]: > 5 ×10⁻⁶ cm/s
Compound: CC(C(=O)O)c1ccc(-c2ccc(OC3CCCCC3)cc2)c(F)c1 (stereo unspecified)

inhibition [1]: 18%
inhibition at 100 µM (CYP2C19): > 50%
Papp [2]: 5 ×10⁻⁶ cm/s
inhibition at 100 µM (CYP2D6): > 50%
Inhibition (Cytochrome P450 2D6 [3]): > 50%
Clearance [4]: 174 mL/h
inhibition [5]: 79%
IC50 [6]: 21 µM
Ratio [7]: 1.5%
IC50 [8]: 46 µM
inhibition at 100 µM (CYP1A2): > 50%
Compound: CC(C(=O)O)c1ccc(-c2ccc(C3CCCCC3)cc2)c(F)c1 (stereo unspecified)

IC50 (Cytochrome P450 3A4 [9]): 27 µM
Clearance [4]: 134 mL/h
inhibition [5]: 97%
IC50 [6]: 11 µM
IC50 (Cytochrome P450 1A2 [10]): 26 µM
IC50 (Cytochrome P450 2D6 [11]): 30 µM
IC50 (Cytochrome P450 2C9): 15 µM
IC50 (Cytochrome P450 2C19 [12]): 33 µM
Compound: CC1(C)CC(Oc2ccc(-c3ccc(C4(C(=O)O)CC4)cc3F)cc2)CC(C)(C)C1
